Shown are actives, neighbours in structure and some others; about 2.6% of the full set was active somewhere.
SENP8 block-1: inhibitors of human SENP8 protease. Q96LD8. inhibition, % at 20 µM. 360,000 compounds, 0.64% hits. recombinant SENP8, Nedd8 substrate fluorescence; in the data active means inhibition mostly above about 40%, no sharp cut-off; inactive means mostly below about 27%
Target sequence (Q96LD8 whole entry, looked up): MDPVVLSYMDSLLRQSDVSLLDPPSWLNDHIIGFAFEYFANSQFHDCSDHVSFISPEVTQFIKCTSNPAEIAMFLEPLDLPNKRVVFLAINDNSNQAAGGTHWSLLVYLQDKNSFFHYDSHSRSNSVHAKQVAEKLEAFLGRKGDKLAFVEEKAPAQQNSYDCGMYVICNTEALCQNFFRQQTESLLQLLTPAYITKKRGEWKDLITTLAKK
SENP1 inh: blocks the human SENP1 SUMO protease catalytic domain; Q9P0U3; recombinant SENP1 catalytic domain, CyPet-SUMO1-YPet FRET cleavage; inhibition, % at 10 µM; 360,000 compounds, 0.21% hits;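 active means inhibition at least 30% at 10 µM, raw YFP signal under a set limit, fluorescence ratio 0.5 to 1.5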;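 further: 0% = enzyme with DMSO and 100% = no enzyme wells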
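Material – human SENP1 catalytic domain · Input – SENP1 enzyme, 20 pM final · Compound dosing – single concentration of 10 µM compound, 0.5% DMSO final · Timing – enzyme reaction for 50 min at room temperature, dark · Measured by – FRET fluorescence in CFP and YFP emission channels · Control set – no-enzyme wells low, DMSO-plus-enzyme wells high control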
SENP6 inh: blocks the human protease SENP6 | Recombinant SENP6 catalytic domain, aminoluciferin luminescence | inhibition, % at 10 µM | 330,000 compounds, 1.8% hits | Q9GZR1;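 active means inhibition above about 50% at the single tested dose, limit read from the data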;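 further: plate controls were DMSO wells with enzyme for no effect and DMSO wells lacking enzyme for full effect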
SENP7 inh: blocks the human protease SENP7 | Q9BQF6 | recombinant SENP7, Z-RLRGG-aminoluciferin luminescence, 40 min | inhibition, % at 5 µM | 330,000 compounds, 1.5% hits;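 active means inhibition above about 50% at the single test dose, limit read from the data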;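 further: plate controls were DMSO with enzyme for no effect and no enzyme buffer wells for full effect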
Target sequence (Q9BQF6 706-1050 limits assumed): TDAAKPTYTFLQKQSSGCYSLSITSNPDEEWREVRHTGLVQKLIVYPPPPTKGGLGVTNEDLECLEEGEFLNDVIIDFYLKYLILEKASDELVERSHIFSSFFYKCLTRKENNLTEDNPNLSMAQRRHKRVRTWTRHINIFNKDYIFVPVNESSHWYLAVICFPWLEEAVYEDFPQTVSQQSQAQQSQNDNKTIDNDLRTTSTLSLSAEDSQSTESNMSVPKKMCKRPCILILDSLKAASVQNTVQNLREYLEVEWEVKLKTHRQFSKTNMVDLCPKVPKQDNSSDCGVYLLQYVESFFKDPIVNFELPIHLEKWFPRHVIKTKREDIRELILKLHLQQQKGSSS
SENP8 block-2: SENP8 protease inhibition. Q96LD8. purified SENP8, Z-RLRGG-aminoluciferin cleavage, luminescence. 330,000 compounds, 1.2% hits. AID 2540. inhibition, % at 10 µM; in the data active means inhibition above about 50%
Platelet DG rel: modulates dense granule release in human platelets; 300,000 compounds, 0.22% hits; inhibition, %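 (compounds screened at 7.5 µM in platelet-rich plasma)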; human platelet-rich plasma, SFLLRN dense granule ATP release, luminescence;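 active means mean replicate score, as percent of positive control, at or above 50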
SENP8 confirm: confirmation of human SENP8 protease inhibitors. Recombinant SENP8, Z-RLRGG-aminoluciferin luminescence, 60 min. shares compounds with SENP7 inh. inhibition, % at 12.5 µM. 6,200 compounds, 40% hits. AID 488912;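 active means mean inhibition across replicates above about 50%, limit read from the data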
SENP6 conf: human SENP6 inhibition, confirmed; recombinant SENP6, Z-RLRGG-aminoluciferin luminescence; 6,200 compounds, 58% hits; inhibition, % at 12.5 µM; AID 488915; shares compounds with SENP7 inh
SENP7 conf: confirmation of human SENP7 protease inhibitors. shares compounds with SENP7 inh. recombinant SENP7, Z-RLRGG-aminoluciferin luminescence, 40 min. inhibition, % at 12.5 µM. 6,200 compounds, 69% hits. AID 488917
Casp3 SENP sel: caspase-3 inhibition (SENP selectivity assay); shares compounds with SENP7 inh; AID 488918; purified caspase-3, Z-DEVD-aminoluciferin luminescence, 60 min; 6,200 compounds, 60% hits; inhibition, % at 12.5 µM;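 active means mean inhibition above about 50%, limit read from the data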;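 further: plate controls were enzyme with DMSO for no effect and wells without caspase-3 for full effect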
Luc interf: luminescence interference (SENP counter-screen) | shares compounds with SENP7 inh | inhibition, % at 12.5 µM | Pre-incubated SENP8/Z-RLRGG-aminoluciferin, luciferase luminescence interference | 6,200 compounds, 39% hits;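 active means mean inhibition above about 50% when retested at one dose, limit read from the data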;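 further: plate controls were DMSO wells with completed reaction for no effect and substrate without enzyme for full effect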
The depositor's hits bear a star; i = inactive; nt = no result given; ! = a repeat was not active.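 How the source made its calls, unless noted: active means mean inhibition above about 50% in the one-dose retest (limit read from the data); inactive means the rest.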

SMILES	SENP8 block-1	SENP1 inh	SENP6 inh	SENP7 inh	SENP8 block-2	Platelet DG rel	SENP8 confirm	SENP6 conf	SENP7 conf	Casp3 SENP sel	Luc interf
CCOc1ccc(C(=O)O/N=C(\N)c2ccccn2)cc1	6.6	0.4	98.4*	100.0*	96.6*	80.7*	98.1*	98.7*	102.2*	97.8*	73.2*
Cc1oc2ccc(OCc3c(F)cccc3Cl)cc2c1C(=O)O	7.3	-0.8	-18.0	-9.5	-8.0	2.3	nt	nt	nt	nt	nt
Cc1ccc(S(=O)(=O)NC(C)CCc2ccccc2)cc1C(N)=O (stereo not drawn)	5.7	0.0	2.4	-13.4	-5.4	-2.3	nt	nt	nt	nt	nt
O=[N+]([O-])c1ccc(Cl)c(S(=O)(=O)Nc2ccc(-c3ccc(N4CCCC4)nn3)cc2)c1	14.7	-1.7	-12.1	-7.5	-3.3	-11.6	nt	nt	nt	nt	nt
CCN(CC)CCOC(=O)c1ccc(NC(=O)/C=C/c2cccs2)cc1	-64.7	-0.9	0.3	-0.1	-3.3	6.4	nt	nt	nt	nt	nt
CC(C)=CC(=O)Nc1ccc2c(c1)OCO2	7.7	0.4	63.5*	0.8	50.3*	24.4	58.8*	58.9*	83.6*	86.1*	63.0*
COc1cc(NC(=O)CN2CCN(CC(=O)Nc3ccccc3OC)CC2)cc(OC)c1	6.0	0.8	-2.1	-2.6	-3.9	4.3	nt	nt	nt	nt	nt
CCOC(=O)c1cc(NC(=O)Nc2ccccc2Cl)c(C)nc1C	0.0	1.4	-5.2	-6.9	3.7	1.5	nt	nt	nt	nt	nt
COc1cccc(/C=C2\SC(=S)N(CCCC(=O)Nc3ccc(C(=O)O)cc3)C2=O)c1	8.8	1.5	83.9*	81.4*	83.6*	-3.9	67.4*	76.5*	61.5*	58.4*	15.3
Cc1ccc(NC(=O)Nc2cccs2)cc1	3.5	2.8	64.2*	26.1	55.2*	11.9	2.5	55.7*	87.4*	64.8*	9.2
Cc1cc(/C=C2\SC(=S)N(C)C2=O)c(C)n1-c1ccc(O)cc1	14.6	-31.8	79.3*	-8.8	57.8*	0.6	36.2	84.5*	91.5*	nt	22.9
CNc1ccc(-c2cc(OC)ccc2OC)cn1	-493.5	0.7	nt	nt	nt	nt	nt	nt	nt	nt	nt
O[C@H]1C[C@H](c2ccccc2)N(Cc2cccs2)C[C@@H]1n1cc(C2CC2)nn1	8.9	-0.9	nt	nt	nt	nt	nt	nt	nt	nt	nt
COc1ccc(NC(=O)CNc2cccc(S(=O)(=O)N3CCCCCC3)c2)c([N+](=O)[O-])c1	19.7	-0.4	-3.9	0.3	-2.0	nt	nt	nt	nt	nt	nt
CC1=NN(C(N)=S)C(=O)C1N=Nc1cccc([N+](=O)[O-])c1 (stereo not drawn)	32.5	1.3	82.6*	76.5*	80.2*	4.0	4.2	5.3	-2.2	16.2	6.8
COc1cc(NC(C)CCCN)c2ncccc2c1Oc1ccccc1 (stereo not drawn)	-13.2	-33.8	74.1*	29.6	34.1	-23.2	15.3	28.3	18.0	9.0	2.6
CCOc1ccc(C(=O)O/N=C(\N)c2ccccn2)cc1OCC	2.7	-0.5	-19.3	21.4	-13.5	17.7	nt	nt	nt	nt	nt
CN(C)C(CNC(=O)CCCN1C(=O)c2cccc3cccc(c23)C1=O)c1ccccc1 (stereo not drawn)	-229.8	2.5	-4.5	0.8	2.8	-1.2	nt	nt	nt	nt	nt
CC(C)(C)c1ccc(C(=O)NC(=S)Nc2nc3c(s2)CCCC3)cc1	21.7	-1.0	8.1	-4.0	-10.5	-12.0	nt	nt	nt	nt	nt
COc1cc(SC)ccc1C(=O)Nc1ccc(C)cc1C	8.4	0.8	75.2*	70.2*	61.4*	-0.5	20.3	25.6	24.5	38.7	6.1
Nc1nc(SCC(=O)N2CCCC2)[nH]c(=O)c1-c1ccccc1	24.3	-0.1	-16.6	1.5	-2.7	3.8	nt	nt	nt	nt	nt
CCc1ccc(S(=O)(=O)/N=C2\C=CC(=O)c3ccccc32)cc1	nt	nt	49.9	12.2	3.3	-6.2	nt	nt	nt	nt	nt
NC(=O)c1ccsc1NC(=O)c1ccc(S(=O)(=O)N2CCCCC2)cc1	-20.6	3.3	66.7*	49.7	57.8*	17.8	56.8*	71.9*	91.7*	55.8*	22.8
CCNc1nc(N)nc(-c2cc(Cl)ccc2O)n1	-297.1	-21.0	82.8*	65.2*	55.5*	1.0	71.5*	69.2*	90.0*	44.3	9.8
CN1C(=O)/C(=C/c2ccc(C(=O)Nc3ccc(O)cc3C(=O)O)cc2)SC1=S	25.7	5.3	92.7*	60.0*	95.9*	21.6	61.7*	96.6*	70.0*	98.3*	29.0
SMILES	SENP8 block-1	SENP1 inh	SENP6 inh	SENP7 inh	SENP8 block-2	Platelet DG rel	SENP8 confirm	SENP6 conf	SENP7 conf	Casp3 SENP sel	Luc interf
CCCCCc1ccc(-c2ccc(/C=C/C(=O)O)cc2)nc1	-33.0	-1.1	75.5*	7.4	45.0	15.7	76.5*	67.8*	87.9*	28.3	27.5
Cc1ccc(NC(=O)COC(=O)COc2cccc3c2OC(C)(C)C3)cc1S(=O)(=O)N1CCOCC1	8.7	5.3	-0.9	-6.1	3.8	-2.6	nt	nt	nt	nt	nt
COc1ccc(NC(=O)c2scc(S(=O)(=O)C(C)C)c2N)cc1	0.0	-0.9	66.0*	86.3*	58.7*	4.7	68.4*	66.1*	88.8*	82.4*	67.6*
Cc1ccc2nc(NC(=O)c3ccco3)sc2c1	-151.4	-1.5	92.3*	95.7*	93.2*	21.9	4.8	94.5*	100.6*	91.9*	58.3*
Cc1onc(-c2ccccc2)c1C(=O)Nc1nc2c(s1)CCCC2	-13.3	0.2	-14.1	-1.2	-8.9	-0.5	nt	nt	nt	nt	nt
C/C(=N\OC(=O)c1ccc(Br)cc1)c1ccccn1	14.1	4.9	96.9*	97.1*	92.6*	11.9	43.2	53.5*	44.3	46.3	11.5
O=C(/C=C/c1ccc(O)cc1)c1ccccc1	-42.6	24.3	1.4	93.4*	94.6*	72.1*	14.7	99.3*	102.7*	91.6*	98.5*
O=C1CC(c2ccccc2)Oc2cc(O)cc(O)c21 (stereo not drawn)	2.0	1.1	26.4	17.5	36.0	-4.0	nt	nt	nt	nt	nt
N/C(=N\OCc1ccccc1)c1nonc1N	22.4	0.5	61.1*	68.5*	55.3*	32.7	61.8*	60.7*	89.0*	83.4*	71.6*
NC(=O)CC(NC(=O)c1ccc(Br)cc1)c1ccc(N2CCCCCC2)c([N+](=O)[O-])c1 (stereo not drawn)	24.4	2.2	-8.7	-8.0	-0.2	-1.7	nt	nt	nt	nt	nt
